Results taken from paper PMC11152992 (Nature, 2024).

Key:
[1] = target: T1, 5-HT1A (Homo sapiens, UniProt P08908); assay: 5-HT1A-mediated Gi1 activation, BRET; assay type: cell-based; details: for EC50: read-out: Gi BRET EC50, 5-HT1A-mediated Gi1 activation, HEK293-T cells; for 5-HT1A efficacy (in words): Gi BRET, compared with serotonin; for maximum drug effect (Emax): 5-HT1A-mediated activation of Gi1, BRET
T1 sequence (P08908 1-422): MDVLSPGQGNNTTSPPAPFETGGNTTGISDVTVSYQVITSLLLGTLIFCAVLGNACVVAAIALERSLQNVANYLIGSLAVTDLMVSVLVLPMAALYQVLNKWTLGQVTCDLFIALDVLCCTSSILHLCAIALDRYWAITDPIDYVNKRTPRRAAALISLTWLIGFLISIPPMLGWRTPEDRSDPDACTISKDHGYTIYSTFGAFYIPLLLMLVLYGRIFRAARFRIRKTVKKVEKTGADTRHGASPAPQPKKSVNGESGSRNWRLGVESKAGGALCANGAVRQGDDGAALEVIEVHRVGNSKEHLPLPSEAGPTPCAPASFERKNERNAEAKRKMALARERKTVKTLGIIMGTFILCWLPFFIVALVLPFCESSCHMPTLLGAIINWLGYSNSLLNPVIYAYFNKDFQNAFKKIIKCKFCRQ

[2] = target: 5-HT2A (Homo sapiens, UniProt P28223); assay: 5-HT2A-mediated Gq activation, BRET; assay type: cell-based; details: relative to 5-MeO-DMT
Sequence of 5-HT2A (P28223 whole entry): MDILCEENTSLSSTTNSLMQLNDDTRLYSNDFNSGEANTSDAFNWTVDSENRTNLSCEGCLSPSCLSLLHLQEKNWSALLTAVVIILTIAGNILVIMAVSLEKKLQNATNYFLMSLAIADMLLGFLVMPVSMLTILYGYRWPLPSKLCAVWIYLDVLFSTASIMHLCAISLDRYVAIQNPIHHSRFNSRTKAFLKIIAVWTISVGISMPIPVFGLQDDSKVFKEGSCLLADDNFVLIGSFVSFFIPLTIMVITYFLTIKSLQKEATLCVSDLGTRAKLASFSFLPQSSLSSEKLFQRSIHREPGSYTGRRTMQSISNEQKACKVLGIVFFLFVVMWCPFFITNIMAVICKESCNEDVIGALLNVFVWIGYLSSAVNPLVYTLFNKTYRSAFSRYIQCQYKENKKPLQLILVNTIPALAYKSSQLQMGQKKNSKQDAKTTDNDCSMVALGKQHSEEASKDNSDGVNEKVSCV

[3] = target: 5-HT2A(N343A) (Homo sapiens, UniProt P28223, N343A); assay: 5-HT2A-Gq BRET at mutant receptor N343A; assay type: cell-based; details: 5-HT2A N343A versus wild type
Sequence of 5-HT2A(N343A) (P28223 whole entry N343A): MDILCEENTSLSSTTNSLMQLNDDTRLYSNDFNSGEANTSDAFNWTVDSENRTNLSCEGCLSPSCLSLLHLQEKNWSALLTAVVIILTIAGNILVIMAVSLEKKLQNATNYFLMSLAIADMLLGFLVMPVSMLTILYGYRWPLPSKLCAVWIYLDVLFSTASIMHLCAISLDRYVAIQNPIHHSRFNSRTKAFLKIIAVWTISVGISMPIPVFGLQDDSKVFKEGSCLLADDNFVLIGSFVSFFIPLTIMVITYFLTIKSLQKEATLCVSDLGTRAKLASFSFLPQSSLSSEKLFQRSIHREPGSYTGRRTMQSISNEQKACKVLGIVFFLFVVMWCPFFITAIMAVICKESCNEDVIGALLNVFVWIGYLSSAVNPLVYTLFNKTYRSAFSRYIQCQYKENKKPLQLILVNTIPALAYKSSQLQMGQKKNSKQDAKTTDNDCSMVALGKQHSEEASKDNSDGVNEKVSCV

[4] = test system: locomotor activity (measure of 5-HT1A activation); assay: Open-field locomotion assay; assay type: in vivo, C57BL/6J mice; details: mice, s.c.
Procedure, shortened: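 Male C57BL/6J mice aged 10–15 weeks were habituated for 30 min, then pretreated with vehicle or WAY-100635 (1 or 2 mg kg⁻¹ s.c.). Test compound followed 15 min later, s.c. at 0.1–3 or 0.3–10 mg kg⁻¹. Mice were placed immediately in a clear arena lit at about 330 lux. Observers were blinded; total locomotion was recorded automatically over 30 min, n = 7–8 per group.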

[5] = test system: head-twitch response (measure of 5-HT2A activation); assay: Head-twitch response; assay type: in vivo, C57BL/6J mice; details: mice, following co-administration of the 5-HT1A-selective antagonist WAY-100635
[6] = test system: 5-HT1A(A365N); assay: 5-HT1A-Gi BRET at mutant receptor A365N; assay type: cell-based, human; details: 5-HT1A A365N versus wild type
[7] = Mouse brain tissue binding; assay type: in vitro ADME; details: for fraction unbound at 4 h, 5 µM: mouse, mouse brain tissue
[8] = target: 5-HT2A(V366N) (Homo sapiens, UniProt P28223, V366N); details: 5-HT2A V366N versus wild type
Sequence of 5-HT2A(V366N) (P28223 whole entry V366N): as the sequence (P28223 whole entry N343A) above, with A343N, V366N counted along it

[9] = test system: chronic social defeat stress mice; assay: Sucrose preference test after chronic social defeat stress; assay type: in vivo, C57BL/6J mice; details: stressed mice
Procedure, shortened: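 Chronic social defeat was 10 days of 10-min bouts by CD-1 aggressors in male C57BL/6J mice. On day 10, stressed mice were housed singly and habituated to two water bottles, then given a two-bottle choice between water and 1% sucrose. Data were pooled from two independent experiments.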

[10] = Mouse plasma protein binding; assay type: in vitro ADME; details: for fraction unbound at 4 h, 5 µM: mouse, mouse plasma
[11] = Human plasma protein binding; assay type: in vitro ADME

COc1ccc2[nH]cc(CCN3CC=CC3)c2c1F [4-F,5-MeO-3-PyrrolineT]
EC50 [1]: 0.22 nM

COc1ccc2[nH]cc(CCN(C)C)c2c1F [4-F,5-MeO-DMT]
decrease in 5-HT2A potency [2]: 3 fold
increase in potency at 5-HT1A ([1]; relative to 5-MeO-DMT): 14 fold

CN(C)CCc1c[nH]c2ccc(O)c(F)c12 [4-F,5-OH-DMT]
decrease in potency by N343A mutation [3]: ~19 fold

COc1ccc2[nH]cc(CCN3CC=CC3)c2c1 [5-MeO-3-PyrrolineT]
EC50 [1]: 0.3 nM
further increase in potency at 5-HT1A ([1]; relative to 5-MeO-PyrT): around eightfold

CCN(CC)CCc1c[nH]c2ccc(OC)cc12 [5-MeO-DET]
5-HT1A efficacy (in words) [1]: full efficacy
EC50 [1]: 37.1 nM

CCN(C)CCc1c[nH]c2ccc(OC)cc12 [5-MeO-MET]
locomotor activity in the open-field test (in words) [4]: dose-dependent locomotor suppression
HTR (in words) [5]: strong dose-dependent activity
5-HT1A efficacy (in words) [1]: full efficacy
EC50 [1]: 25.9 nM

COc1ccc2[nH]cc(CCN3CCCCC3)c2c1 [5-MeO-PipT, 5-methoxypiperidinyl-tryptamine]
EC50 [1]: 88.5 nM
loss of potency at 5-HT1A ([1]; relative to 5-MeO-PyrT): ~42 fold

COc1ccc2[nH]cc(CCN3CCCC3)c2c1 [5-MeO-PyrT, 5-methoxy-N,N-pyrrolidinyl-tryptamine]
decrease in 5-HT2A potency [2]: about 3 fold
selectivity for 5-HT1A > 5-HT2A ([1]; Gi BRET at 5-HT1A versus Gq BRET at 5-HT2A): > 38 fold
increase in 5-HT1A > 5-HT2A selectivity ([1]; cyclization of the amine moiety alone, relative to 5-MeO-DMT): approximately 38 fold
EC50 [1]: 2.1 nM
increase in potency at 5-HT1A ([1]; relative to 5-MeO-DMT): about 12 fold

CN(C)CCc1c[nH]c2ccc(O)cc12 [5-OH-DMT, bufotenine]
decrease in potency by A365N mutation [6]: about 18 fold

NC(=O)N1c2ccccc2C=Cc2ccccc21 [Carbamazepine, reference compound]
% Compound remaining at 4 h ([7]; 37 °C): 96%
fraction unbound at 4 h, 5 µM ([7]; pH 7.4, % Unbound): 0.118
fraction unbound at 4 h, 5 µM ([7]; pH 7.4, fu): 0.118

CN(C)CCc1c[nH]c2ccccc12 [DMT, N,N-dimethyltryptamine, reference compound]
effect of N343A mutation on potency (in words) [3]: minor effects

CCN(CC)C(=O)[C@@H]1C=C2c3cccc4[nH]cc(c34)C[C@H]2N(C)C1 [LSD, lysergic acid diethylamide]
effect of V366N mutation on signalling efficacy at 5-HT2A (in words) [8]: increase in signalling efficacy

COc1ccccc1N1CCN(CCN(C(=O)C2CCCCC2)c2ccccn2)CC1 [WAY-100635, reference compound]
increase of sucrose preference in stressed mice, treatment alone [9]: not significant

CC(=O)CC(c1ccccc1)c1c(O)c2ccccc2oc1=O (stereo not drawn) [Warfarin, reference compound]
% Compound remaining at 4 h ([10]; Mouse Plasma, 37 °C): 103.3%
fraction unbound at 4 h, 5 µM ([10]; pH 7.4, % Bound R2, Mouse Plasma, replicate 2, 4 h at 37 °C): 0.067
fraction unbound at 4 h, 5 µM ([10]; pH 7.4, % Unbound): 0.064
fraction unbound at 4 h, 5 µM ([10]; pH 7.4, fu): 0.064
% Compound remaining at 4 h ([11]; Human Plasma, 37 °C): 108.8%
fraction unbound at 4 h, 5 µM ([11]; human, human plasma, pH 7.4, % Bound R2, Human Plasma, replicate 2, 4 h at 37 °C): 0.015

O=C1CCc2ccc(OCCCCN3CCN(c4cccc(Cl)c4Cl)CC3)cc2N1 [aripiprazole, reference compound]
maximum drug effect (Emax) [1]: 77.1 % of 5-HT

O=C1CC2(CCCC2)CC(=O)N1CCCCN1CCN(c2ncccn2)CC1 [buspirone, reference compound]
maximum drug effect (Emax) [1]: 93.4 % of 5-HT

N#Cc1ccc2[nH]cc(CCCCN3CCN(c4ccc5oc(C(N)=O)cc5c4)CC3)c2c1 [vilazodone, reference compound]
lowest concentration showing activity ([1]; 5-HT1A Gi BRET, suspected slow binding kinetics): 30 pM
maximum drug effect (Emax) [1]: 97.4 % of 5-HT
